From ChEMBL document CHEMBL1153099, “2,4-Diaryl-4,6,7,8-tetrahydroquinazolin-5(1H)-one derivatives as anti-HBV agents targeting at capsid assembly” (Bioorg Med Chem Lett, 2010)

Legend:
[1] = Cytotoxicity against human HepG2(2.2.15) cells; assay type: cell-based
In short: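 Viability of HepG2.2.15 cells was read after 48 h of compound exposure. Cytotoxic IC50 is the mean of three experiments.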

Hepatitis B virus = assay: Antiviral activity against HBV infected in human HepG2.2.15 cells assessed as inhibition of viral DNA replication; assay type: functional, organism-based, HepG2 2.2.15
In short: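 HepG2.2.15 cells, which secrete virus-like particles. Reference anti-HBV agents were run as positive controls. IC50 is the mean of three experiments. A compound with no activity at its maximum nontoxic concentration was scored as not active.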

[2] = Therapeutic index, ratio of IC50 for human HepG2(2.2.15) cells to IC50 for HBV; assay type: cell-based; conditions: read-out: Ratio IC50
[3] = Hepatitis B virus, HepG2 2.2.15, read-out: IC50

| Compound | IC50 [1] | IC50 (Hepatitis B virus; [3]) | selectivity ratio [2] | IC50 (Hepatitis B virus; hepg2 2.2.15) |
| --- | --- | --- | --- | --- |
| COC(=O)C1=C(C)NC(c2ncc(F)cc2F)=N[C@H]1c1ccc(F)cc1Cl | 567 µM | 0.78 µM |  |  |
| CC1(C)CC(=O)C2=C(C1)NC(c1cccnc1)=NC2c1ccccc1Cl (centres undefined) | 67.3 µM | 26.2 µM | 2.56 |  |
| Nc1ccn([C@@H]2CS[C@H](CO)O2)c(=O)n1 [LAMIVUDINE] |  | 0.22 µM |  |  |
| CC1(C)CC(=O)C2=C(C1)NC(c1nccs1)=NC2c1ccc(F)cc1Cl (centres undefined) | 57 µM | 3.12 µM | 19.2 |  |
| O=C1CCCC2=C1C(c1ccc(F)cc1)N=C(c1cccnc1)N2 (centres undefined) | 280 µM |  |  | Not Active |
| O=C1CCCC2=C1C(c1ccc(F)cc1Cl)N=C(c1ccco1)N2 (centres undefined) | 717 µM |  |  | Not Active |
| CC1(C)CC(=O)C2=C(C1)NC(c1cnccn1)=NC2c1ccccc1Cl (centres undefined) | 623 µM |  |  | Not Active |
| O=C1CCCC2=C1C(c1ccc(F)cc1Cl)N=C(c1cccnc1)N2 (centres undefined) | 82.8 µM | 25.1 µM |  |  |
| O=C1CCCC2=C1C(c1ccc(F)cc1Cl)N=C(c1nccs1)N2 (centres undefined) | 47.7 µM | 8.75 µM | 5.73 |  |
| O=C1CCCC2=C1C(c1ccccc1)N=C(c1cccnc1)N2 (centres undefined) | 369 µM |  |  | Not Active |
| O=C1CCCC2=C1C(c1ccccc1Cl)N=C(c1ccccn1)N2 (centres undefined) | 589 µM |  |  | Not Active |
| O=C1CCCC2=C1C(c1ccc(F)cc1Cl)N=C(c1ccccn1)N2 (centres undefined) | 620 µM | 4.3 µM | 144 |  |
| O=C1CCCC2=C1C(c1ccc(F)cc1Cl)N=C(c1ncccc1F)N2 (centres undefined) | 1370 µM | 1.1 µM | 1240 |  |
| O=C1CCCC2=C1C(c1ccc(F)cc1Cl)N=C(c1cnccn1)N2 (centres undefined) | 777 µM | 2.3 µM | 338 |  |
| CC1(C)CC(=O)C2=C(C1)NC(c1cccnc1)=NC2c1ccc(F)cc1Cl (centres undefined) | 624 µM | 0.44 µM | 1420 |  |
| CC1(C)CC(=O)C2=C(C1)NC(c1c(F)cc(F)cc1F)=NC2c1ccc(F)cc1Cl (centres undefined) | 5.6 µM |  |  | Not Active |
| CC1(C)CC(=O)C2=C(C1)NC(c1ncccc1F)=NC2c1ccc(F)cc1Cl (centres undefined) | 371 µM |  |  | Not Active |
| CC1(C)CC(=O)C2=C(C1)NC(c1ccncc1)=NC2c1ccc(F)cc1Cl (centres undefined) | 135 µM | 4.92 µM | 27.3 |  |
| CC1(C)CC(=O)C2=C(C1)NC(c1ncc(F)cc1F)=NC2c1ccc(F)cc1Cl (centres undefined) | 41.2 µM | 1.05 µM | 39.2 |  |
| CC1(C)CC(=O)C2=C(C1)NC(c1cccnc1)=NC2c1ccc(F)cc1 (centres undefined) | 145 µM | 25.3 µM | 5.73 |  |
| O=C1CCCC2=C1C(c1ccc(F)cc1Cl)N=C(c1ccncc1)N2 (centres undefined) | 142 µM | 16.5 µM | 8.6 |  |
| O=C1CCCC2=C1C(c1ccccc1Cl)N=C(c1cccnc1)N2 (centres undefined) | 1120 µM |  |  | Not Active |
| O=C1CCCC2=C1C(c1ccccc1)N=C(c1ccccn1)N2 (centres undefined) | 571 µM | 6.6 µM | 86.6 |  |
| O=C1CCCC2=C1C(c1ccc(F)cc1)N=C(c1ccccn1)N2 (centres undefined) | 516 µM |  |  | Not Active |
| CC1(C)CC(=O)C2=C(C1)NC(c1cccnc1)=NC2c1ccccc1 (centres undefined) | 173 µM | 22.4 µM | 7.74 |  |
| CC1(C)CC(=O)C2=C(C1)NC(c1cnccn1)=NC2c1ccc(F)cc1Cl (centres undefined) | 773 µM | 14.2 µM | 54.5 |  |
| O=C1CCCC2=C1C(c1ccccc1Cl)N=C(c1cnccn1)N2 (centres undefined) | 1470 µM |  |  | Not Active |
| O=C1CCCC2=C1C(c1ccc(F)cc1Cl)N=C(c1c(F)cc(F)cc1F)N2 (centres undefined) | 123 µM |  |  | Not Active |
